# Measurements taken from ChEMBL document CHEMBL5724801, “EUbOPEN Chemogenomics Library - Multiplex” (2024).
# Several values for one entry are separate records, joined by “and”; a condition that tells them apart may be missing. Identical values can stand only once.
# Test system: HEK-293T
# Experiment: Multiplex assay against HEK293T
# Assay type: toxicity, cell-based
# Conditions: human
# Summary of the method: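 Imaging took place on a CQ1 microscope at 37°C and 5% CO2 once compound had been added to live cells stained at seeding with Hoechst33342, BioTracker Green Microtubule Cytoskeleton Dye, MitoTracker Red and Annexin V Alexa Fluor 680. CellPathfinder machine-learning gating classed cells as Hoechst high-intensity objects or normal cells, classed normal cells as having healthy, pyknosed or fragmented nuclei, and classed pyknosed cells as mitotic or apoptotic. Tubulin, mitochondrial-mass and membrane-permeability phenotypes are per cents of the healthy-nucleus cells.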
# [1] = 12 h, 1 µM, compound concentration 1 uM
# [2] = 12 h, 10 µM, compound concentration 10 uM
# [3] = 24 h, 1 µM, compound concentration 1 uM
# [4] = 24 h, 10 µM, compound concentration 10 uM
# [5] = 48 h, 1 µM, compound concentration 1 uM
# [6] = 48 h, 10 µM, compound concentration 10 uM
smiles,measurement,setting,value
CCn1c(-c2ccncc2)cc2c1CCNC2=O,Population Apoptotic (%),[1],15.09% and 7.09%
same,Population Fragmented Nuclei (%),[1],1.92% and 1.82%
same,Population Hoechst High Intensity Objects (%),[1],0.95% and 0%
same,Population Membrane Permeable-Phenotype (%),[1],2.72% and 0%
same,Population Mitochondria Different-Phenotype (%),[1],35.37% and 23.81%
same,Population Mitotic Cells (%),[1],84.91% and 92.91%
same,Population Normal (%),[1],99.05% and 100%
same,Population Pyknosed Nuclei (%),[1],50.96% and 85.45%
same,Population Tubulin-Different-Phenotype (%),[1],7.48% and 14.29%
same,Total Cell Count,[1],315 and 165
same,Population Apoptotic (%),[2],15.05% and 13.74%
same,Population Fragmented Nuclei (%),[2],0.77% and 4.17%
same,Population Hoechst High Intensity Objects (%),[2],0%
same,Population Membrane Permeable-Phenotype (%),[2],0% and 14.29%
same,Population Mitochondria Different-Phenotype (%),[2],31.51% and 14.29%
same,Population Mitotic Cells (%),[2],84.95% and 86.26%
same,Population Normal (%),[2],100%
same,Population Pyknosed Nuclei (%),[2],71.26% and 90.97%
same,Population Tubulin-Different-Phenotype (%),[2],5.48% and 14.29%
same,Total Cell Count,[2],261 and 144
same,Population Apoptotic (%),[3],31.73% and 15.24%
same,Population Fragmented Nuclei (%),[3],2.16% and 2.84%
same,Population Hoechst High Intensity Objects (%),[3],0.27% and 0%
same,Population Membrane Permeable-Phenotype (%),[3],1.16% and 6.25%
same,Population Mitochondria Different-Phenotype (%),[3],23.17% and 18.75%
same,Population Mitotic Cells (%),[3],68.27% and 84.76%
same,Population Normal (%),[3],99.73% and 100%
same,Population Pyknosed Nuclei (%),[3],28.03% and 74.47%
same,Population Tubulin-Different-Phenotype (%),[3],32.43% and 18.75%
same,Total Cell Count,[3],372 and 141
same,Population Apoptotic (%),[4],46.45% and 34.13%
same,Population Fragmented Nuclei (%),[4],1.6% and 3.57%
same,Population Hoechst High Intensity Objects (%),[4],0%
same,Population Membrane Permeable-Phenotype (%),[4],0%
same,Population Mitochondria Different-Phenotype (%),[4],30.77% and 44.44%
same,Population Mitotic Cells (%),[4],53.55% and 65.87%
same,Population Normal (%),[4],100%
same,Population Pyknosed Nuclei (%),[4],62% and 90%
same,Total Cell Count,[4],250 and 140
same,Population Apoptotic (%),[5],33.96% and 24.19%
same,Population Fragmented Nuclei (%),[5],5.74% and 0%
same,Population Healthy Nuclei (%),[5],80.42% and 45.61%
same,Population Hoechst High Intensity Objects (%),[5],0.78% and 0.87%
same,Population Membrane Permeable-Phenotype (%),[5],2.6% and 0%
same,Population Mitochondria Different-Phenotype (%),[5],61.36% and 40.38%
same,Population Mitotic Cells (%),[5],66.04% and 75.81%
same,Population Normal (%),[5],99.22% and 99.13%
same,Population Apoptotic (%),[6],66.43% and 44.74%
same,Population Fragmented Nuclei (%),[6],1.61% and 5.88%
same,Population Hoechst High Intensity Objects (%),[6],0%
same,Population Membrane Permeable-Phenotype (%),[6],0%
same,Population Mitochondria Different-Phenotype (%),[6],82.35% and 78.57%
same,Population Mitotic Cells (%),[6],33.57% and 55.26%
same,Population Normal (%),[6],100%
same,Population Pyknosed Nuclei (%),[6],57.43% and 83.82%
same,Total Cell Count,[6],249 and 136
Cc1cnc(-c2cc(N3CCN(C(=O)CCS(C)(=O)=O)CC3)ncc2Cl)c(C)c1,Population Apoptotic (%),[1],29% and 42%
same,Population Fragmented Nuclei (%),[1],6%
same,Population Healthy Nuclei (%),[1],76% and 75%
same,Population Hoechst High Intensity Objects (%),[1],4% and 9%
same,Population Membrane Permeable-Phenotype (%),[1],0%
same,Population Mitochondria Different-Phenotype (%),[1],50% and 69%
same,Population Mitotic Cells (%),[1],70% and 57%
same,Population Normal (%),[1],95% and 90%
same,Population Pyknosed Nuclei (%),[1],16% and 17%
same,Population Tubulin-Different-Phenotype (%),[1],33% and 24%
same,Total Cell Count,[1],276 and 294
same,Population Apoptotic (%),[2],42% and 45%
same,Population Fragmented Nuclei (%),[2],7%
same,Population Healthy Nuclei (%),[2],82% and 75%
same,Population Hoechst High Intensity Objects (%),[2],10% and 7%
same,Population Membrane Permeable-Phenotype (%),[2],0%
same,Population Mitochondria Different-Phenotype (%),[2],47% and 70%
same,Population Mitotic Cells (%),[2],57% and 54%
same,Population Normal (%),[2],89% and 92%
same,Population Pyknosed Nuclei (%),[2],10% and 17%
same,Population Tubulin-Different-Phenotype (%),[2],40% and 39%
same,Total Cell Count,[2],409 and 288
same,Population Apoptotic (%),[3],36% and 40%
same,Population Fragmented Nuclei (%),[3],8% and 7%
same,Population Healthy Nuclei (%),[3],78% and 83%
same,Population Hoechst High Intensity Objects (%),[3],2% and 6%
same,Population Membrane Permeable-Phenotype (%),[3],1% and 0%
same,Population Mitochondria Different-Phenotype (%),[3],30% and 36%
same,Population Mitotic Cells (%),[3],63% and 60%
same,Population Normal (%),[3],97% and 93%
same,Population Pyknosed Nuclei (%),[3],12% and 9%
same,Population Tubulin-Different-Phenotype (%),[3],21% and 13%
same,Total Cell Count,[3],368 and 413
same,Population Apoptotic (%),[4],33% and 51%
same,Population Fragmented Nuclei (%),[4],15% and 7%
same,Population Healthy Nuclei (%),[4],76% and 80%
same,Population Hoechst High Intensity Objects (%),[4],5%
same,Population Membrane Permeable-Phenotype (%),[4],0%
same,Population Mitochondria Different-Phenotype (%),[4],29% and 47%
same,Population Mitotic Cells (%),[4],66% and 48%
same,Population Normal (%),[4],94%
same,Population Pyknosed Nuclei (%),[4],8% and 12%
same,Population Tubulin-Different-Phenotype (%),[4],31% and 22%
same,Total Cell Count,[4],550 and 392
same,Population Apoptotic (%),[5],27% and 34%
same,Population Fragmented Nuclei (%),[5],17% and 14%
same,Population Healthy Nuclei (%),[5],76% and 78%
same,Population Hoechst High Intensity Objects (%),[5],1% and 2%
same,Population Membrane Permeable-Phenotype (%),[5],1% and 0%
same,Population Mitochondria Different-Phenotype (%),[5],17% and 22%
same,Population Mitotic Cells (%),[5],72% and 65%
same,Population Normal (%),[5],98% and 97%
same,Population Pyknosed Nuclei (%),[5],6%
same,Population Tubulin-Different-Phenotype (%),[5],10% and 6%
same,Total Cell Count,[5],718 and 595
same,Population Apoptotic (%),[6],25% and 36%
same,Population Fragmented Nuclei (%),[6],14%
same,Population Healthy Nuclei (%),[6],78% and 77%
same,Population Hoechst High Intensity Objects (%),[6],4% and 3%
same,Population Membrane Permeable-Phenotype (%),[6],0%
same,Population Mitochondria Different-Phenotype (%),[6],23% and 32%
same,Population Mitotic Cells (%),[6],74% and 63%
same,Population Normal (%),[6],95% and 96%
same,Population Pyknosed Nuclei (%),[6],7% and 8%
same,Population Tubulin-Different-Phenotype (%),[6],17% and 15%
same,Total Cell Count,[6],753 and 576
